Test results from ChEMBL document CHEMBL1158354, “Condensed 1,4-dihydropyridines with various esters and their calcium channel antagonist activities” (2009).
The source made the active and inactive calls. The calls are words filed in the database; no cut-off is given here.

Legend:
Oryctolagus cuniculus [1] = organism: Oryctolagus cuniculus; assay: (§1) Antagonist activity at voltage dependent L-type calcium channel in New Zealand white rabbit sigmoid colon circular smooth muscle strip assessed as relaxation response relative to papaverine; assay type: functional
Oryctolagus cuniculus [2] = organism: Oryctolagus cuniculus; assay: (§2) Antagonist activity at voltage dependent L-type calcium channel in New Zealand white rabbit sigmoid colon circular smooth muscle strip assessed as relaxation response; assay type: functional
Summary of the method: (§3)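 Strips held at 1 g basal tension and equilibrated 60 min in Ca2+-free KHS, with the solution changed every 15 min. Strips were then placed in Ca2+-free, 80 mM K+ solution and contracted by cumulative Ca2+ (2.5, 5, 10 mM). At the contraction plateau, compounds were added cumulatively (10^-8–10^-4 M). Emax and pD2 (−log EC50) were derived from concentration–relaxation curves, n = 6.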

[3] = as §1; assay type: functional; settings: Oryctolagus cuniculus
[4] = (§4) Antagonist activity at voltage dependent L-type calcium channel in New Zealand white rabbit sigmoid colon circular smooth muscle strip assessed as induction of relaxation response in presence of Ca2+-activated potassium channel blocker tetraethylammonium; assay type: functional, Oryctolagus cuniculus; parameters: scale not given: the % may be the effect or the level left
[5] = as §2; assay type: functional, Oryctolagus cuniculus; summary of the method: as §3
Oryctolagus cuniculus [6] = organism: Oryctolagus cuniculus; assay: as §4; assay type: functional

SMILES | Emax (Oryctolagus cuniculus [1]) | Activity (Oryctolagus cuniculus [2]) | pD2 (Oryctolagus cuniculus [2]) | Emax [3] | Activity [4] | pD2 [5] | Activity (Oryctolagus cuniculus [6])
CC1=C(C(=O)OC(C)(C)C)C(c2cc(C(F)(F)F)cc(Cl)c2F)C2=C(CCC(C)(C)C2=O)N1 (stereo not drawn) | inactive | Dose-dependent effect | inactive | – | – | – | –
COC(=O)C1=C(C)NC2=C(C(=O)C(C)(C)CC2)C1c1cc(C(F)(F)F)cc(Cl)c1F (stereo not drawn) | – | Dose-dependent effect | – | 17.2% | 17.19% | 4.94 | –
COCCOC(=O)C1=C(C)NC2=C(C(=O)CC(C)(C)C2)C1c1cc(C(F)(F)F)cc(Cl)c1F (stereo not drawn) | – | Dose-dependent effect | – | 45% | – | 5.11 | –
CC1=C(C(=O)OCc2ccccc2)C(c2cc(C(F)(F)F)cc(Cl)c2F)C2=C(CCC(C)(C)C2=O)N1 (stereo not drawn) | inactive | Dose-dependent effect | inactive | – | – | – | –
COCCOC(=O)C1=C(C)NC2=C(C(=O)C(C)(C)CC2)C1c1cc(C(F)(F)F)cc(Cl)c1F (stereo not drawn) | – | Dose-dependent effect | – | 43.7% | – | 4.89 | –
CC1=C(C(=O)OCC(C)C)C(c2cc(C(F)(F)F)cc(Cl)c2F)C2=C(CC(C)(C)CC2=O)N1 (stereo not drawn) | inactive | Dose-dependent effect | inactive | – | – | – | –
CC1(C)CC(=O)C2=C(C1)NC1=C(C(=O)OC1)C2c1cc(C(F)(F)F)cc(Cl)c1F (stereo not drawn) | inactive | Dose-dependent effect | inactive | – | – | – | –
CC1(C)CCC2=C(C1=O)C(c1cc(C(F)(F)F)cc(Cl)c1F)C1=C(COC1=O)N2 (stereo not drawn) | inactive | Dose-dependent effect | inactive | – | – | – | inactive
C=CCOC(=O)C1=C(C)NC2=C(C(=O)C(C)(C)CC2)C1c1cc(C(F)(F)F)cc(Cl)c1F (stereo not drawn) | inactive | Dose-dependent effect | inactive | – | – | – | –
CCOC(=O)C1=C(C)NC2=C(C(=O)C(C)(C)CC2)C1c1cc(C(F)(F)F)cc(Cl)c1F (stereo not drawn) | – | Dose-dependent effect | – | 23% | – | 5.06 | –
COC(=O)C1=C(C)NC(C)=C(C(=O)OC)C1c1ccccc1[N+](=O)[O-] [NIFEDIPINE] | – | Dose-dependent effect | – | 94% | – | 6.92 | –
COC(=O)C1=C(C)NC2=C(C(=O)CC(C)(C)C2)C1c1cc(C(F)(F)F)cc(Cl)c1F (stereo not drawn) | – | Dose-dependent effect | – | 32.2% | – | 4.84 | –
C=CCOC(=O)C1=C(C)NC2=C(C(=O)CC(C)(C)C2)C1c1cc(C(F)(F)F)cc(Cl)c1F (stereo not drawn) | inactive | Dose-dependent effect | inactive | – | – | – | –
CC1=C(C(=O)OCC(C)C)C(c2cc(C(F)(F)F)cc(Cl)c2F)C2=C(CCC(C)(C)C2=O)N1 (stereo not drawn) | inactive | Dose-dependent effect | inactive | – | – | – | –
CC1=C(C(=O)OC(C)(C)C)C(c2cc(C(F)(F)F)cc(Cl)c2F)C2=C(CC(C)(C)CC2=O)N1 (stereo not drawn) | inactive | Dose-dependent effect | inactive | – | – | – | –
CC1=C(C(=O)OCc2ccccc2)C(c2cc(C(F)(F)F)cc(Cl)c2F)C2=C(CC(C)(C)CC2=O)N1 (stereo not drawn) | inactive | Dose-dependent effect | inactive | – | – | – | –
CCOC(=O)C1=C(C)NC2=C(C(=O)CC(C)(C)C2)C1c1cc(C(F)(F)F)cc(Cl)c1F (stereo not drawn) | – | Dose-dependent effect | – | 22.8% | – | 4.74 | –
